# PREPL inh = inhibitors of human prolyl oligopeptidase-like enzyme PREPL | recombinant PREPL, fluorescence polarization activity-based probe | inhibition, % at 5.96 µM | AID 2751 | hit rate 0.68% among 320,000; in the data active = inhibition above about 43%;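 also: 0% = enzyme with DMSO and 100% = wells lacking enzyme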
# procasp7 counter = counter-screen for procaspase-3 activators: activators of human procaspase-7. activation, % at 8.5 µM. recombinant procaspase-7, Ac-DEVD-pNA absorbance 405 nm; D23A/D198A/D206A triple mutant, cannot self-cleave; scale: DMSO 0, 5 µM enzyme 100. hit rate 0.093% among 330,000. P55210. AID 463210;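 active = percent activation above the screen-wide mean plus 3 SD, cut at about 25% in these data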
#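 Assay system – Uncleavable procaspase-7 mutant enzyme · Quantity – 2 µM procaspase-7 mutant as dispensed · Times – 1 h preincubation, 2 h reaction · Dosing – single nominal 8.5 µM compound dose, 0.8% DMSO final · Buffer or medium – Zinc-free 50 mM HEPES buffer, pH 7.4, with NaCl and Triton X-100 · Detection – Epi-absorbance of released pNA at 405 nm, two timepoints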
# LYPLA2 counter = blocks human lysophospholipase 2, a PME1 counter-screen | AID 2177 | inhibition, % at 5.9 µM | recombinant LYPLA2, FP-Rh probe fluorescence polarization | hit rate 0.38% among 320,000 | O95372;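 active = inhibition above the screen-wide mean plus 3 SD, limit set per campaign, cut at about 26% in these data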;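 also: 0% = LYPLA2 with DMSO and 100% = wells lacking LYPLA2 enzyme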
# Target sequence (O95372 whole entry, looked up): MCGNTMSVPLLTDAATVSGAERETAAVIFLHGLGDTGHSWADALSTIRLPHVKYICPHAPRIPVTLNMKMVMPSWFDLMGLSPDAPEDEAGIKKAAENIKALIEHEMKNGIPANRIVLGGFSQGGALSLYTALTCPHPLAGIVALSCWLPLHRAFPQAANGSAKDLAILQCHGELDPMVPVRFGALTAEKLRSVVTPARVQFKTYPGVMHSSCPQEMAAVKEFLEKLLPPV
# LYPLA1 counter = counter-screen for PME1 inhibitors: inhibitors of human LYPLA1 | O75608 | recombinant LYPLA1, FP-Rh probe fluorescence polarization | inhibition, % at 5.9 µM | hit rate 0.16% among 320,000;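 active = inhibition above the mean of all tested compounds plus 3 SD, set per campaign, cut at about 14% in these data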;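 also: inhibitors block serine hydrolase probe labeling of LYPLA1 so polarization falls; 0% = enzyme with DMSO and 100% = wells lacking LYPLA1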
# Target sequence (O75608 whole entry, looked up): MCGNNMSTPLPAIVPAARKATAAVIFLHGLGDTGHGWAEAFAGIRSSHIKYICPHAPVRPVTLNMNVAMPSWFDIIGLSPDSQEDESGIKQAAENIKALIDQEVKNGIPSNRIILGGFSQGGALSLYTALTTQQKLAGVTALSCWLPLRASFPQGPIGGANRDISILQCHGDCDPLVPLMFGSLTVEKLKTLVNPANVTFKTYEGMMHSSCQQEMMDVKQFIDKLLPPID
# procasp3 activ = activators of human procaspase-3; recombinant procaspase-3 D3A, Ac-DEVD-pNA absorbance 405 nm; activation, % at 8.5 µM; hit rate 0.11% among 330,000;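 active = activation above the mean of all tested compounds plus 3 SD, cut at about 21% in these data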;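 also: 0% = DMSO alone and 100% = DMSO wells spiked with extra 5 µM PC-3 D3A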
#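 material = Procaspase-3 D3A mutant | probe or stimulus = Ac-DEVD-pNA | compound = single dose, 8.5 µM nominal compound, 0.8% DMSO | timing = 1 h preincubation, 2 h reaction | measured by = 405 nm absorbance of p-nitroaniline, reads at 0 and 120 min | benchmarks = DMSO-only low control, 5 µM PC-3 D3A high control | repeats = singlicate, each compound tested once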
# LYPLA1 confirm = counter-screen for PME1 inhibitors: confirmation of human LYPLA1 inhibitors; shares compounds with LYPLA1 counter; recombinant LYPLA1, FP-Rh probe fluorescence polarization; inhibition, % at 5.9 µM; hit rate 69% among 480; AID 2233;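 active = mean inhibition across replicates above the hit cutoff set in the primary screen, cut at about 15% in these data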;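 also: loss of FP-Rh probe labeling of LYPLA1 seen as lower polarization; 0% = LYPLA1 with DMSO and 100% = wells lacking LYPLA1 enzyme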
# The depositor's hits bear a star; . = no result shown. A selection: hits, their analogues and other compounds. The true share with any hit is near 1%.
SMILES,PREPL inh,procasp7 counter,LYPLA2 counter,LYPLA1 counter,procasp3 activ,LYPLA1 confirm
O=[N+]([O-])c1ccc(CN2CCSCC2)cc1,6,-4,1,2,-2,.
O=C(c1ccco1)N1CCN(C(=S)Nc2ccc(F)cc2)CC1,9,-2,4,-8,0,.
CCCCc1cc(=O)oc2cc(OCc3cc(OC)c(OC)c(OC)c3)c(Cl)cc12,6,-4,20,16*,0,27*
CCCNC(=O)Cn1cnc2sc(C(=O)Nc3ccc4c(c3)OCO4)c(C)c2c1=O,4,4,4,-2,0,.
O=P1(Nn2cnnc2)C=C(c2ccccc2)OC(c2ccccc2)=C1,-4,4,18,17*,4,0
Cc1cc(C)c2c(N)c(C(=O)Nc3nccs3)sc2n1,4,-1,0,17*,-8,11
O=c1c(-c2ccc(Oc3ccccc3)cc2)[n+]([O-])c2ccccc2n1OCc1ccccn1,2,4,2,0,3,.
CC1CN(Cc2cc(=O)oc3cc(O)c(Cl)cc23)CC(C)O1 (stereo not given),17,5,20,16*,-7,42*
CCC[C@@H](CN1CCC[C@H]1CN1C(N)=NC[C@H]1CC(C)C)N1C[C@@H](Cc2ccccc2)N(CCc2ccc(Cl)c(Cl)c2)C1=N,42,11,.,.,10,.
COc1ccccc1-c1nnc(SCC(=O)NNC(=O)c2ccccc2F)n1C,19,3,7,24*,4,4
O=[N+]([O-])c1cccc(OCCCN2CCC(Cc3ccccc3)CC2)c1,7,-11,32*,16*,4,20*
N#Cc1ccccc1OCCCN1CCC(Cc2ccccc2)CC1,-3,1,16,59*,-1,56*
COc1ccc(OC)c(NC(=O)c2cc(S(=O)(=O)N(C)C)ccc2N2CCCC2)c1,-1,3,6,2,-7,.
CC(=O)Nc1ccc(NC(=O)c2cc[n+]([O-])cc2)cc1,6,-2,1,4,-5,.
COc1cc(NC(=O)C2CCC(CNc3c(N4CCC(C)CC4)c(=O)c3=O)CC2)cc(OC)c1 (stereo not given),5,2,4,39*,-5,40*
O=C(Cc1ccc(Br)cc1)Nc1ccc(S(=O)(=O)N2CCCC2)cc1,-18,0,-7,-6,6,.
COCc1cc(C)nc2sc(C(=O)Nc3nccs3)c(N)c12,7,-6,3,2,-9,.
O=C(CCC1CCCC1)N1CCN(C(=O)c2ccco2)CC1,4,7,0,1,2,.
CCN(CC)S(=O)(=O)c1cccc(NC(=O)COC(=O)C2CC3C=CC2C3)c1 (stereo not given),15,-7,13,30*,2,28*
O=C(O)CCCNc1cc(N2CCN(C(=O)c3ccco3)CC2)c2noc3c2c1C(=O)c1ccccc1-3,33,-15,14,18*,-1,18*
O=C(Nc1ccc(N2CCN(C(=O)c3ccco3)CC2)c(Cl)c1)c1cccnc1,6,4,11,3,3,.
COC(=O)C1(CC2CC(c3cccc(Br)c3)=NO2)CCN(C(=O)OC(C)(C)C)CC1 (stereo not given),-5,-9,5,24*,11,31*
O=c1[nH]c(O)c(/C=C2\C=Nc3ccc(Br)cc32)[nH]1,40,11,8,36*,-7,40*
Cc1ccc(NC(=O)COC(=O)C2CC3C=CC2C3)cc1S(=O)(=O)N1CCCCC1 (stereo not given),1,11,6,20*,-3,33*
CCCCN(C)C1=CC2=CC(=C(C#N)C#N)CCC2CC1 (stereo not given),33,-65,12,32*,-43,8
SMILES,PREPL inh,procasp7 counter,LYPLA2 counter,LYPLA1 counter,procasp3 activ,LYPLA1 confirm
CN1CC=C2C(C#N)=C(N)C(C#N)(C#N)[C@H](c3ccoc3)[C@H]2C1,34,-2,14,14*,-5,0
CCOc1cc(CN2CCCC(C(=O)c3cccc(C(F)(F)F)c3)C2)ccc1O (stereo not given),-14,3,-1,35*,2,42*
CC(=O)c1sc(NC(=O)C2CCN(C(=O)c3ccc(F)cc3)CC2)nc1-c1ccccc1,1,6,20,20*,3,29*
CC(Sc1nc(N)cc(=O)[nH]1)C(=O)Nc1sc2c(c1C#N)CCCC2 (stereo not given),-9,-14,9,30*,0,39*
CC1Cc2cc(S(=O)(=O)N3CCN(C)CC3)ccc2N1C(=O)C1CC1 (stereo not given),6,-6,-6,-5,-4,.
O=C(O)c1cc(Cl)ccc1-c1ccc(/C=C/c2cc(C(F)(F)F)[nH]c(=O)n2)o1,13,0,31*,18*,1,0
O=C(Nc1nc(-c2ccc(F)cc2)cs1)C1CCN(C(=O)c2ccc(F)cc2)CC1,-44,1,2,-7,6,.
CCOC(=O)c1c(C)[nH]c(C(=O)OCC(=O)Nc2sc(C(=O)N(C)C)c(C)c2C(=O)OCC)c1C,3,2,6,47*,13,74*
COc1cc(NC(=O)C2CCC(CNc3c(N4CCCCC4)c(=O)c3=O)CC2)cc(OC)c1 (stereo not given),5,-2,6,24*,1,31*
Cc1nc(NC(=O)/C=C/c2ccccc2)sc1C(=O)NCCO,1,8,-6,-4,-1,.
COc1ccc([C@H]2CC(=O)C=C(c3ccc(C)c([N+](=O)[O-])c3)C2)cc1,10,3,15,18*,7,17*
CCN(CC(=O)NCc1ccc(Cl)cc1)C(=O)/C=C/c1cc(OC)c(OC)c(OC)c1,5,5,-2,-1,2,.
Clc1ccc(Oc2nc(N3CCOCC3)nc(N3CCOCC3)n2)c(C2CCCCC2)c1,-4,-3,0,-4,1,.
COC(=O)c1sc2cc(C(F)(F)F)cnc2c1-c1ccccc1,-2,7,12,17*,-3,21*
CN(C)c1nc(-c2ccccc2)cc(C(F)(F)F)c1C#N,13,14,-5,-3,16,.
CCNc1ccccc(-c2ccc3ccccc3n2)c1=O,13,-12,-7,-2,-3,.
COc1ccc(CC(=O)Nc2ccc(S(=O)(=O)N3CCC(C)CC3)cc2)c(OC)c1,10,6,-3,17*,0,-5
COc1ccc(OC)c(N(C(=O)c2snc(C(N)=O)c2N)C(C(=O)NCc2ccccc2)c2ccc(O)cc2)c1 (stereo not given),18,4,1,1,4,.
Cc1ccc(C(=O)N/N=C(/CC(=O)c2cccs2)C(F)(F)F)cc1,4,-16,-11,-3,2,.

# Assay outcomes: PubChem, The Scripps Research Institute Molecular Screening Center
